# High-throughput results deposited in PubChem BioAssay by Broad Institute.
# Rows were chosen to be rich in hits. Some 3.6% of all compounds tested hit in one or more screens of this group.
# Wnt act – Wnt/beta-catenin pathway activators, primary screen, cell-based, plate reader, single point; 1.2% of 300,000 active; Wnt/beta-catenin reporter cell assay, activator; activation, % at 9.35 µM; AID 743398, 2014; in the data active = activation above about 30%, passing the limit was not always enough;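 note: 0% = neutral control wells and 100% = positive control wells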
# SR-BI DiI inh – inhibitors of SR-BI mediated HDL lipid uptake, primary screen, ldlA[mSR-BI] cells, fluorescence, single point | inhibition, % at 12.5 µM | Scavenger receptor class B member 1 (Mus musculus), Q61009 | 0.96% of 320,000 active | ldlA[mSR-BI] CHO cells, DiI-HDL uptake fluorescence, 3 h;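 active = mean replicate inhibition of at least 70% and a set share of replicates each scoring 70 or more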;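 note: 0% = median of neutral control wells and 100% = median of positive control wells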
# Target sequence (Q61009 whole entry, looked up): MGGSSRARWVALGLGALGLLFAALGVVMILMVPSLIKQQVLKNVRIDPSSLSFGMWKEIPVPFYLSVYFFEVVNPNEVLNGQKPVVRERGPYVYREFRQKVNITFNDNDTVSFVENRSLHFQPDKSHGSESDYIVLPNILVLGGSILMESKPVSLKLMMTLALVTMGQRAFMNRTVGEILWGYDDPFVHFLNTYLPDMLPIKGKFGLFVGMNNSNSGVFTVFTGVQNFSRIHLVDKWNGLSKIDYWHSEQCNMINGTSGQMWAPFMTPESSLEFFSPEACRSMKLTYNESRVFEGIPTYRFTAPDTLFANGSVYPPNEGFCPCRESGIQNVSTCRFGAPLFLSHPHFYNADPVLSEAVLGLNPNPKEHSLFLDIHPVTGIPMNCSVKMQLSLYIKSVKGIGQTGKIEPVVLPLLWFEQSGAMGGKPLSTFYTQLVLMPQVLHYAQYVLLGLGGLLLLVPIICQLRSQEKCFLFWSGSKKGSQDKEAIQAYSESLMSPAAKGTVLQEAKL
# HSF1 activator – HSF-1 activators, primary screen, NIH3T3-HGL cells, MG132 stress, luminescence, single point; activation, % at 9 µM; NIH3T3-HGL HSF-1 luciferase reporter, 8 h; 100% = twice DMSO control signal; AID 504408, 2011; 1.7% of 300,000 active;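 active = mean replicate activation of at least 50% with a set share of replicates each reaching 50%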;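 note: 0% = median of the neutral control wells and 100% = twice that signal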
# MITF act – activators of MITF-driven TRPM1 promoter reporter, primary screen, cell-based, SK-MEL-5, luciferase, single point; SK-MEL-5 TRPM1-promoter luciferase, 24 h; % of positive control, neutral wells = 0; activation, % at 12.5 µM; 0.75% of 300,000 active; AID 588334, 2011;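 active = mean activation of at least 80% with every replicate also reaching 80%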;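 note: 0% = neutral control wells and 100% = parthenolide positive control wells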
# SR-BI uptake up – activators of SR-BI mediated DiI-HDL uptake, primary screen, ldlA[mSR-BI] CHO cells, DiI fluorescence; AID 504775, 2011; 0.096% of 320,000 active; activation, % at 12.5 µM; 3 h; 100 = double the neutral-control signal;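 active = mean replicate activation of at least 60% and every replicate at or above 60%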;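 note: 0% = median plate neutral-control signal and 100% = twice that signal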
#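 Test system: SR-BI-overexpressing, LDLR-lacking CHO cells. Measured by: DiI fluorescence, bottom read. Medium: Ham's F12 with 0.5% BSA, HEPES 25 mM, pH 7.4. Timing: 3 h uptake period with compound, 37 °C.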
# Active calls of the source: *; ? = inconclusive; . = not tested or not shown.
SMILES,Wnt act,SR-BI DiI inh,HSF1 activator,MITF act,SR-BI uptake up
CCCCCC(=O)Nc1nc(C)c(-c2csc(Nc3cc(Cl)ccc3OC)n2)s1,-5,79*,2,11,-79
COc1ccc(OC)c(CCNC(=O)Cc2ccc(NC3=NC4CS(=O)(=O)CC4S3)cc2)c1 (stereo not given),-1,12,-16,.,-12
O=[N+]([O-])c1ccc(Nc2cccc3c2[nH]c2c(-c4ccccc4)nccc23)c([N+](=O)[O-])c1,-2,79*,7,7,-79
COc1ccc(-c2sc3ccccc3c2-c2ccc(OC)cc2F)cc1,1,.,.,.,.
Cc1ccc2nc(-c3ccc(NC(=O)COCC(=O)O)cc3)sc2c1,38*,-10,13,.,10
CC(C)[C@H](NC(=O)c1ccccc1)C(=O)N1CCC[C@H]1C(=O)NCCc1ccccc1Cl,0,.,.,.,.
c1ccc(-n2ncc3c(NCCN4CCOCC4)ncnc32)cc1,47*,1,26,38,-1
O=C(NCCOc1ccc(Cl)cc1)c1ccc2c(c1)OCCO2,20,-6,.,98*,6
CC(C)Nc1nc(Cl)nc(N(C#N)CN2C(=O)c3ccccc3C2=O)n1,-26,-15,204*,-56,15
Nc1[nH]n2c(=O)cc(-c3ccccc3)nc2c1N=Nc1ccc(S(N)(=O)=O)cc1,-6,2,20,-5,-2
Cc1ccc(C2=NN3C(=O)c4ccccc4C3C2)cc1 (stereo not given),39*,-8,24,31,8
CCN(CC)c1ccc(NC(=O)c2ccc3c(c2)c(C)c(C)n3C)cc1,-4,90*,11,-2,-90
Cc1ccc(C(=O)N=c2sccn2C)cc1S(=O)(=O)N1CCOCC1,9,18,7,99*,-18
O=C(NN=Cc1c(O)ccc2ccccc12)c1ccc2c(c1)OCO2,2,124*,.,-61,-124
O=C(C(=O)N1CCN(S(=O)(=O)c2ccc(Cl)cc2)CC1)c1cccc(C(F)(F)F)c1,1,.,.,.,.
N=c1cc(C2(O)CCCCC2)n2c(nc3ccccc32)s1,45*,15,17,.,-15
C[C@H]1CN([C@@H](C)CO)S(=O)(=O)c2ccc(Br)cc2O[C@@H]1CN(C)S(=O)(=O)c1ccccc1F,0,.,.,.,.
COc1ccc(NC(=O)COC(=O)/C=C/C(=O)OCC(=O)Nc2ccc(OC)c(Cl)c2)cc1Cl,-13,25,138*,10,-25
O=C(CC1C[C@H](C(=O)N2CCOCC2)[C@@]2(CCC3CCCC3)c3[nH]c4ccccc4c3CCN2C1=O)NCc1cccc(C(F)(F)F)c1 (stereo not given in full),-2,-107,.,-52,107*
CC(=O)c1sc(NC(=O)C2COc3ccccc3O2)nc1C (stereo not given),36*,-4,-5,.,4
C=CCCC(=O)N1C[C@H]2CON(C)[C@H]2C[C@H]1c1ccc(Br)cc1,-1,.,.,.,.
Cc1ccc(C(=O)Nc2ccncc2)cc1[N+](=O)[O-],0,29,6,.,-29
CC(=O)Nc1ccc(NC(=O)c2cccc(-c3cc4ccccc4oc3=O)c2)cc1,4,33,25,13,-33
COc1ccc(N=C2C(=Nc3ccc(OC)cc3)N(c3ccc(OC)cc3)C(=S)N2C(=O)c2ccc(OC)cc2)cc1,.,53,65*,.,-53
COc1ccc(-c2cc(C(=O)NN)[nH]n2)cc1,0,-12,24,6,12
SMILES,Wnt act,SR-BI DiI inh,HSF1 activator,MITF act,SR-BI uptake up
O=c1oc(-c2ccccc2)cc(Cl)c1Cl,2,-36,455*,-45,36
COC(=O)Cn1cnc2c(NC(=O)c3ccccc3)ncnc21,-2,.,.,.,.
CCOC(=O)C1CCN(C(=O)COC(=O)/C=C/c2ccccc2)CC1,0,6,.,-1,-6
COc1ccccc1-n1ccnc(SCC(=O)NC2CCCC2)c1=O,2,21,-2,-7,-21
COc1ccc(NC(=O)c2cc(-c3cccs3)on2)cc1,?,.,8,110*,.
Clc1ccccc1OCc1nc(-c2ccccn2)no1,39*,10,60*,24,-10
COC(=O)c1ccccc1-c1c2ccc(=N)cc-2oc2cc(N)ccc12,-4,77*,.,-56,-77
CSc1cccc(NC(=O)/C=C/c2ccco2)c1,7,31,35,27,-31
Cc1ccc(CN=C2Nc3ccccc3CS2)cc1,30,-15,61*,.,15
CCOc1ccc(C(=O)Nc2cccc(-c3ccc(N4CCOCC4)nn3)c2)cc1OCC,22,90*,17,106*,-90
COc1cc(SC)ccc1C(=O)Nc1ccc(Br)cn1,-4,54,-50,-56,-54
O=C(/C=C/c1cccc(O)c1)c1ccc(N2CCOCC2)cc1,23,.,74*,18,.
CN(C)C(CN=C1NS(=O)(=O)c2ccccc21)c1ccco1 (stereo not given),-1,-11,-1,-16,11
O=C(Cc1c[nH]c2ccccc12)Nc1ccc(Nc2cccnc2)cc1,-4,.,.,.,.
COc1ccc(NC(=O)Nc2cccc(OC)c2)cc1,?,-8,39,96*,8
COc1cc(/C=N/Nc2snc(SC)c2C#N)ccc1O,.,26,75*,15,-26
COc1cccc(/C=C2\CCc3ccccc3C2=O)c1,35*,6,11,66,-6
CC(=O)OC(C)[C@H]1CC[C@H]2[C@@H]3CC[C@H]4C[C@@H](OC(C)=O)CC[C@]4(C)C3=CC[C@]12C (stereo not given in full),-1,12,-2,2,-12
O=C(CN1CCCCCC1)Nc1nc2ccccc2s1,1,-7,.,.,7
COc1cc(OC)c(OC)cc1CNc1cc(C)ccc1OC,-2,72*,-14,-22,-72
COc1ccc(C(=O)c2oc3ccc(OC)cc3c2N)cc1,47*,53,18,102*,-53
O=C(Nc1cccc(C(F)(F)F)c1)Nc1ccc2nc([C@@H]3O[C@H](CO)[C@@H](O)[C@H](O)[C@H]3O)[nH]c2c1,-3,.,.,.,.
Cc1c(N=O)c(-c2ccccc2)n(O)[n+]1[O-],-1,.,.,.,.
O=C(CCC(=O)c1cccs1)NC(c1ccccc1)c1ccccc1,-7,1,0,2,-1
c1ccc(-c2nnc(-c3ccccn3)nn2)nc1,36*,3,25,36,-3
c1cncc(Nc2nc(-c3cccnc3)cs2)c1,.,-4,-12,22,4
